Data: publication PMC4885662 (The Laryngoscope, 2014)
Where two headings read alike, the source gives them in different places.

Key:
guinea pigs [1] = type: in vivo, guinea pig; conditions: for Click threshold shift, difference as compared to the control group: single shot, vs water for injection ear
[2] = Body weight after systemic application; type: in vivo, guinea pig
[3] = cited from earlier work
outer hair cells = assay: Outer hair cell counts in organ of Corti whole-mounts; type: in vivo, guinea pig; conditions: for Outer hair cell counts, 2nd turn / Outer hair cell counts, 3rd turn / Outer hair cell counts, apex / Outer hair cell counts, basal turn: after day 28
Summary of the method: (§1)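 Guinea pigs were dosed intratympanically (bulla filled; water for injection in the opposite ear) or intraperitoneally daily for 3 days. After the day-28 audiometry they were perfused with 4% buffered PFA. Cochleae were decapsulated and stained 30 min at room temperature with phalloidin-TRITC (0.3 µg/ml) and Hoechst 33342 (0.05 mg/ml), then imaged by confocal microscopy. Hair cells were counted in 3 random 200 μm segments per turn, as viable/(viable+missing) percentage.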

inner hair cells = assay: Inner hair cell counts in organ of Corti whole-mounts; type: in vivo, guinea pig; conditions: 1.5 mg/kg systemic; after day 28
Summary of the method: as §1

guinea pigs [4] = type: in vivo, guinea pig; conditions: for Hearing threshold at 4 kHz / Hearing threshold at 8 kHz / Hearing threshold at 16 kHz / Hearing threshold at 32 kHz / Mean hearing threshold at 1 kHz / Mean hearing threshold at 2 kHz: day 28
peritoneum = assay: Histologic analysis of the peritoneum after i.p. application; type: in vivo, guinea pig; conditions: selected animals

CNCC(Cl)c1ccc(OC(C)=O)cc1.Cl (centres unmarked) [CpdA, 2-(4-acetoxyphenyl)-2-chloro-N-methyl-ethylammonium chloride]
Click threshold shift, difference as compared to the control group (guinea pigs [1]; 1 mM IT): 28 dB | Difference in click threshold shift vs control, day 28 (guinea pigs [1]; 1 mM IT): 19 dB | Change in click hearing thresholds as compared to baseline (guinea pigs [1]; 1.5 mg/kg intraperitoneally on three consecutive days): did not result in clinically relevant or statistically significant changes | Change in click hearing thresholds as compared to baseline (guinea pigs [1]; 4.5 mg/kg intraperitoneally on three consecutive days): did not result in clinically relevant or statistically significant changes | Click threshold shift, difference as compared to the control group (guinea pigs [1]; 10 mM IT): 21 dB | Difference in click threshold shift vs control, day 28 (guinea pigs [1]; 10 mM IT): 12 dB | Body weight [2]: weight loss was also observed | Stability in buffered solutions [3]: instability | Outer hair cell counts, 2nd turn (outer hair cells; 1 mM IT): 99.5 ± 1.3% | Outer hair cell counts, 3rd turn (outer hair cells; 1 mM IT): 99.0 ± 3.5% | Outer hair cell counts, apex (outer hair cells; 1 mM IT): 95.2 ± 7.5% | Outer hair cell counts, basal turn (outer hair cells; 1 mM IT): 99.5 ± 1.4% | Outer hair cell counts, 2nd turn (outer hair cells; 1.5 mg/kg systemic): 99.8 ± 1.3% | Outer hair cell counts, 3rd turn (outer hair cells; 1.5 mg/kg systemic): 97.7 ± 6.4% | Outer hair cell counts, apex (outer hair cells; 1.5 mg/kg systemic): 93.8 ± 9.3% | Outer hair cell counts, basal turn (outer hair cells; 1.5 mg/kg systemic): 99.6 ± 1.2% | Outer hair cell counts, 2nd turn (outer hair cells; 4.5 mg/kg systemic): 99.7 ± 1.3% | Outer hair cell counts, 3rd turn (outer hair cells; 4.5 mg/kg systemic): 98.5 ± 3.5% | Outer hair cell counts, apex (outer hair cells; 4.5 mg/kg systemic): 98.5 ± 3.0% | Outer hair cell counts, basal turn (outer hair cells; 4.5 mg/kg systemic): 99.9 ± 0.6% | Outer hair cell counts, 2nd turn (outer hair cells; 10 mM IT): 98.4 ± 2.4% | Outer hair cell counts, 3rd turn (outer hair cells; 10 mM IT): 98.8 ± 3.3% | Outer hair cell counts, apex (outer hair cells; 10 mM IT): 97.7 ± 4.2% | Outer hair cell counts, basal turn (outer hair cells; 10 mM IT): 99.6 ± 1.3% | Loss of outer or inner hair cells (outer hair cells; any of the treatment groups (IT and systemic)): did not result in a statistically significant loss | Inner hair cell counts, 2nd turn (inner hair cells): 99.6 ± 1.3% | Inner hair cell counts, 3rd turn (inner hair cells): 99.7 ± 1.2% | Hearing threshold at 4 kHz (guinea pigs [4]; 1 mM IT): 57.5 dB SPL | Hearing threshold at 8 kHz (guinea pigs [4]; 1 mM IT): 40.8 dB SPL | Hearing threshold at 16 kHz (guinea pigs [4]; 1 mM IT): 32.5 dB SPL | Hearing threshold at 32 kHz (guinea pigs [4]; 1 mM IT): 50 dB SPL | Mean hearing threshold at 1 kHz (guinea pigs [4]; 1 mM IT): 56.7 dB SPL | Mean hearing threshold at 2 kHz (guinea pigs [4]; 1 mM IT): 55 dB | Frequency-specific ABR threshold shift vs baseline (guinea pigs [4]; 1.5 mg/kg intraperitoneally, day 21, p=0.048): 5 dB | Hearing threshold at 4 kHz (guinea pigs [4]; 10 mM IT): 49.2 dB SPL | Hearing threshold at 8 kHz (guinea pigs [4]; 10 mM IT): 35 dB SPL | Hearing threshold at 16 kHz (guinea pigs [4]; 10 mM IT): 35 dB SPL | Hearing threshold at 32 kHz (guinea pigs [4]; 10 mM IT): 66.7 dB SPL | Mean hearing threshold at 1 kHz (guinea pigs [4]; 10 mM IT): 44.2 dB SPL | Mean hearing threshold at 2 kHz (guinea pigs [4]; 10 mM IT): 40 dB | Histologic analysis of the peritoneum (peritoneum): did not show any inflammatory or necrotic alterations
